Measurements from different studies.
Each line is one published result; the experiments were not run side by side.
Cell line: A549
Effect on: cell growth or viability

| Compound | assay | setting | IC50 |
| --- | --- | --- | --- |
| O=C(Nc1ccc(-c2ccc3ncn(Cc4ccccc4)c(=O)c3c2)cn1)c1ccco1 | CCK-8 | 72 h | > 10 µM |
| CC(C)[C@@H]1NC(=O)[C@@H](CCCNC(=N)N)NC(=O)[C@H]([C@@H](C)O)NC(=O)[C@@H](CN)NC(=O)[C@H](Cc2ccccc2)NC(=O)[C@@H](Cc2ccccc2)NC1=O | ATP luminescence |  | 79.8 µM |
| CCCC(=O)Nc1ccc(-c2ccc3ncn(CCC)c(=O)c3c2)cn1 | CCK-8 | 72 h | 0.46 µM |
| COc1ccc(NC(=O)Nc2nc3cc(-c4ccc5ncn(CCN6CCOCC6)c(=O)c5c4)ccc3s2)cc1 | MTT | 72 h | 1.4 µM |
| C/C(=N\C(=N)/N=C(\C)c1c(O)c2ccccc2oc1=O)c1c(O)c2ccccc2oc1=O | MTT | 48 h | 66 µM |
| O=C(O)c1ccc(NCc2cc(Br)ccc2O)cc1 | resazurin | 72 h | > 100 µM |
| O=C(Nc1ccc(F)cc1)Nc1nc2cc(-c3ccc4ncn(CC(=O)N5CCOCC5)c(=O)c4c3)ccc2s1 | MTT | 72 h | > 20 µM |
| COc1cccc(NC(=O)Cn2cc(COc3ncnc4[nH]cnc34)nn2)c1 | MTT |  | 30.2 µM |
| O=C(O)c1ccc(NCc2cccc(C(F)(F)F)c2)cc1 | resazurin | 72 h | > 100 µM |
| O=c1c2cc(Cl)cc(Cl)c2nc(NNc2cccc(Cl)c2)n1-c1ccccc1 | MTT | 48 h | > 200 µM |
| CC(C)[C@@H]1NC(=O)[C@@H](CCCCN)NC(=O)[C@H]([C@@H](C)O)NC(=O)[C@@H](CCCN)NC(=O)[C@H](Cc2ccccc2)NC(=O)[C@@H](Cc2ccccc2)NC1=O | ATP luminescence | 72 h | > 100 µM |
| O=C(O)c1ccc(NCc2cccc(O)c2)cc1 | resazurin | 72 h | > 100 µM |
| C(=N\Nc1cc(N/N=C/c2ccc3ccccc3n2)ncn1)/c1ccc2ccccc2n1 | MTT | 48 h | 16.7 µM |
| Cc1ccc(NC(=O)Nc2ccc(-c3ccc4ncn(Cc5ccccc5)c(=O)c4c3)cn2)cc1 | CCK-8 | 72 h | > 10 µM |
| COc1cccc(CNc2ccc(C(=O)O)cc2)c1OC | resazurin | 72 h | > 100 µM |
| O=C(Nc1ccc(C(F)(F)F)cc1)Nc1nc2cc(-c3ccc4ncn(CCN5CCOCC5)c(=O)c4c3)ccc2s1 | MTT | 72 h | 2.01 µM |
| CCCn1cnc2ccc(-c3ccc(N4CCCCC4=O)nc3)cc2c1=O | CCK-8 | 72 h | > 10 µM |
| O=C(C=Cc1cccs1)c1ccc(OCCCOc2ccc(C(=O)C=Cc3cccs3)cc2)cc1 | MTT | 48 h | 115 µM |
| O=C(Nc1nc2cc(-c3ccc4ncn(Cc5ccccc5)c(=O)c4c3)ccc2s1)NC1CCCCC1 | MTT | 72 h | 12.2 µM |
| COc1cccc2c1C(=O)c1c(O)c3c(c(O)c1C2=O)C[C@@](O)(C(=O)CO)C[C@@H]3O[C@H]1C[C@H](N)[C@H](O)[C@H](C)O1 | MTT |  | 3.87 µg/mL |
| COC(=O)c1cc(C(C)=NNc2nc(-c3ccc4c(c3)OCCCO4)cs2)ccc1O | MTT | 96 h | 180 µM |
| NS(=O)(=O)c1ccc(-n2nc(C(=O)NN3C(=O)c4ccccc4C3=O)cc2-c2ccccc2)cc1 | fluorescence | 48 h | 33.5 µM |
| O=C(Nc1ccc(F)cc1)Nc1nc2cc(-c3ccc4ncn(CC5CC5)c(=O)c4c3)ccc2s1 | MTT | 72 h | 2.48 µM |
| OC1CCN(c2ccc(/C=N/NC(=S)Nc3ccc(Br)cc3)cc2)CC1 | MTT | 24 h | 1.85 µM |
| Fc1ccccc1Nc1nc(-c2ccncc2)nc2c1CNCC2 | MTT |  | > 100 µM |
| COc1ccc(C=NNC(=O)c2cc(-c3ccccc3)n(-c3ccc(S(N)(=O)=O)cc3)n2)cc1OC | fluorescence | 48 h | 15.5 µM |

| Compound | assay | setting | IC50 |
| --- | --- | --- | --- |
| C/C(=N\CCNCC/N=C(\C)c1c(O)c2ccccc2oc1=O)c1c(O)c2ccccc2oc1=O | MTT | 48 h | 8.75 µM |
| OC1CCN(c2ccc(/C=N/NC(=S)NC3CCCCC3)cc2)CC1 | MTT | 24 h | 3.83 µM |
| COc1cccc(NC(=S)N/N=C/c2cccc3cc4ccccc4nc23)c1 | MTT | 48 h | > 50 µM |
| CC(C)Cc1ccc([C@H](C)C(=O)O)cc1 | SRB | 72 h | 349 µM |
| CCCCn1cnc2ccc(-c3ccc(NC(=O)c4ccccc4)nc3)cc2c1=O | CCK-8 | 72 h | > 10 µM |
| COc1ccc(CNc2ccc(C(=O)O)cc2)cc1 | resazurin | 72 h | > 100 µM |
| CCCCn1cnc2ccc(-c3ccc(NC(=O)Nc4ccc(Cl)cc4)nc3)cc2c1=O | CCK-8 | 72 h | > 10 µM |
| CCCn1cnc2ccc(-c3ccc4sc(NC(=O)Nc5ccc(F)cc5)nc4c3)cc2c1=O | MTT | 72 h | 0.44 µM |
| CCCCC(=O)Nc1ccc(-c2ccc3ncn(CCC)c(=O)c3c2)cn1 | CCK-8 | 72 h | 0.11 µM |
| CN(C)C(=O)Nc1nc2c(Cl)cc(Cl)cc2c(=O)n1-c1ccccc1 | MTT | 48 h | > 200 µM |
| Cc1ccc(C(C)C)c(OC2=C(Cl)C(=O)c3ccccc3C2=O)c1 | MTT | 24 h | 40 µg/mL |
| O=C(C=Cc1ccc(OCCOc2ccc(C=CC(=O)c3cccs3)cc2)cc1)c1cccs1 | MTT | 48 h | 273 µM |
| Cc1ccc(NNc2nc3c(Cl)cc(Cl)cc3c(=O)n2-c2ccccc2)cc1 | MTT | 48 h | > 200 µM |
| OC1CCN(c2ccc(/C=N/NC(=S)NCCc3ccccc3)cc2)CC1 | MTT | 24 h | 1.33 µM |
| CCCn1cnc2ccc(-c3ccc(NC(=O)CC4CC4)nc3)cc2c1=O | CCK-8 | 72 h | 2.65 µM |
| O=C(NCc1ccccc1)Nc1nc2cc(-c3ccc4ncn(Cc5ccccc5)c(=O)c4c3)ccc2s1 | MTT | 72 h | 3.13 µM |
| Cc1cc(NS(=O)(=O)c2ccc(NC(=O)/C(C#N)=C/c3ccc(N4CCCCC4)cc3)cc2)no1 | MTT | 48 h | 36.4 µM |
| CC1=CC(=O)c2ccccc2C1=O | MTT |  | 55.6 µM |
| OC1CCN(c2ccc(/C=N/NC(=S)Nc3cccc(Cl)c3Cl)cc2)CC1 | MTT | 24 h | 0.58 µM |
| NS(=O)(=O)c1ccc(-n2nc(C(=O)NN=Cc3cccnc3)cc2-c2ccccc2)cc1 | fluorescence | 48 h | 24.6 µM |
| C/C(=N\C(=O)/N=C(\C)c1c(O)c2ccccc2oc1=O)c1c(O)c2ccccc2oc1=O | MTT | 48 h | 19.7 µM |
| CC(C)CNC(=S)N/N=C/c1cccc2cc3ccccc3nc12 | MTT | 48 h | > 50 µM |
| O=C(N[C@@H](CSCc1ccc([N+](=O)[O-])cc1)C(=O)NO)c1ccccc1 | MTT | 48 h | 48.2 µM |
| O=c1[nH]cc(F)c(=O)[nH]1 | MTT | 48 h | 11.8 µM |
| CN(C)CCn1cnc2ccc(-c3ccc4sc(NC(=O)Nc5ccc(F)cc5)nc4c3)cc2c1=O | MTT | 72 h | 0.98 µM |
